CHRM4 agonist: CHRM4 agonism in calcium assay | P08173 | CHO-K1 hM4/Gqi5, Fluo-8 calcium fluorescence; vehicle 0%, full acetylcholine response 100% | activation, % at 3 µM | 360,000 tested, 0.14% active | AID 624127;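 active = activation above the run mean over all test wells plus 3 SD, cut at about 32% in these data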;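 also: peak over basal fluorescence ratio per well then scaled between controls; 0% = DMSO wells and 100% = acetylcholine at EC100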
Target sequence (P08173 whole entry, looked up): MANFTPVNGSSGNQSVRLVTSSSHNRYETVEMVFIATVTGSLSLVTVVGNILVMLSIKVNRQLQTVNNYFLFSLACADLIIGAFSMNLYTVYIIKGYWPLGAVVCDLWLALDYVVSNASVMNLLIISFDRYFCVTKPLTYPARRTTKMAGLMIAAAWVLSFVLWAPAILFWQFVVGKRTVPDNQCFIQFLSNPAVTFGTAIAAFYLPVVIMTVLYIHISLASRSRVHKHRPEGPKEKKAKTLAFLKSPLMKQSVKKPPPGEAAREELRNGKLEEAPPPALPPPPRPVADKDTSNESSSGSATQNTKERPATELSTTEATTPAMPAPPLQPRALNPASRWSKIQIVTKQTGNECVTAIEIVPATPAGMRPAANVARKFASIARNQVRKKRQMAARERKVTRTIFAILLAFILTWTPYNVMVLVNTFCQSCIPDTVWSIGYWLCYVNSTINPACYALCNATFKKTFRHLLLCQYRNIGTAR
M4 antag: blocks acetylcholine activation of human M4 receptor. 360,000 tested, 0.73% active. CHO-hM4 cells, ACh EC80, Fluo-8 calcium fluorescence. inhibition, % at 3 µM. P08173;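 active = inhibition above its plate's cutoff, the mean inhibition of sample wells plus 3 SD, cut at about 27% in these data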;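 also: 0% = acetylcholine EC80 with DMSO and 100% = DMSO without agonist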
CHRM5 PAM: CHRM5 positive allosteric modulation. CHO-K1 hM5, Fluo-8 calcium, ACh EC20 PAM; 0% = ACh EC20, 100% = ACh EC100. activation, % at 3 µM. 360,000 tested, 0.3% active. AID 624038;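 active = activation above the run cutoff, the mean activation of all test compounds plus 3 SD, cut at about 18% in these data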
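system = human M5 receptor in CHO-K1 cells | reagent = EC20 acetylcholine as agonist stimulus | compound dosing = single-point, 3 µM nominal | incubation = Fluo-8 loading 80 min at 37 °C plus 30 min room temperature | detection = Fluo-8 calcium dye fluorescence, kinetic read | benchmarks = low control EC20 acetylcholine (0%), high control EC100 acetylcholine (100%)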
M4 PAM: positive allosteric modulators of human muscarinic M4 receptor. P08173. CHO-K1 hM4/Gqi5, Fluo-8 calcium fluorescence, ACh EC20; 0% = ACh EC20, 100% = maximal ACh. activation, % at 3 µM. 360,000 tested, 0.4% active;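 active = activation above its plate's cutoff, the mean activation of sample wells plus 3 SD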
CHRM5 agonist: agonists of human muscarinic M5 receptor (CHRM5); P08912; CHO-K1 hM5 cells, Fluo-8 calcium fluorescence; 0% DMSO wells, 100% maximal acetylcholine response; activation, % at 3 µM; 360,000 tested, 0.19% active; AID 624037;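 active = activation above the run's mean over test compounds plus 3 SD, cut at about 23% in these data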;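 also: signal is peak over basal fluorescence ratio across the kinetic read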
CHRM5 antagonist: antagonists of human muscarinic M5 receptor (CHRM5); P08912; CHO-hM5 cells, Fluo-8 calcium fluorescence, ACh EC80; inhibition, % at 3 µM; 360,000 tested, 0.59% active;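 active = inhibition above a per-plate cutoff, the mean of that plate's test compounds plus 3 SD, cut at about 27% in these data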;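 also: 0% = acetylcholine EC80 with DMSO and 100% = DMSO without agonist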
Active calls of the source: *. Only some compounds are listed: those with a hit (about 1.8% of all), similar ones and a draw of the others.

SMILES	CHRM4 agonist	M4 antag	CHRM5 PAM	M4 PAM	CHRM5 agonist	CHRM5 antagonist
COc1ccc(NC(=S)NCc2cccnc2)cc1OC	4	-11	20*	23*	-1	-11
CCCn1nc(C(=O)OCC(=O)c2ccccc2)c2ccccc2c1=O	1	-5	-5	-5	-2	7
CCOC(=O)c1c(-c2ccc(C)o2)csc1NC(=O)CSc1nnc(C)s1	16	12	-7	-12	4	0
CCOC(=O)C1CCN(c2ncnc3c2cnn3-c2ccc(Cl)cc2)CC1	1	-3	19*	4	0	-14
O=C(NNC(=O)C1CC(=O)N(Cc2ccccc2)C1)c1ccc(Br)cc1 (stereo unspecified)	1	0	-7	-1	-5	29*
O=C(O)c1nn(CC(=O)N2CCCCCC2)c(=O)c2ccccc12	0	4	2	-1	-1	10
COc1ccc(NC(=S)NC(NC(=O)c2ccc(Cl)cc2Cl)C(Cl)(Cl)Cl)c([N+](=O)[O-])c1 (stereo unspecified)	11	-3	-21	-1	6	28*
COc1ccc(C(=O)NC(=S)NNC(=O)c2ccc(C)cc2)cc1	118*	15	-30	-48	75*	5
O=C(c1cc(Cl)cc(Cl)c1)N1CCC2CC1c1cc(N3CCCCC3)ccc12 (stereo unspecified)	-2	27*	-18	-12	-3	13
Cc1sc2nc(CN3CCCC3)nc(N3CCN(C(=O)c4ccco4)CC3)c2c1C	2	0	9	-6	-4	-4
COc1ccc(N2C(=O)c3cccc4cccc(c34)C2=O)cc1	0	1	2	-4	1	9
Cc1cccc(N(CC(=O)N2CCCC2)S(C)(=O)=O)c1	0	7	5	-1	3	-2
COc1ccc(NC2=NCCC(=O)N2Cc2cccs2)cc1	1	4	-3	-1	-1	7
O=C1CN(c2ccccc2Cl)C(=O)CN1c1ccccc1Cl	0	10	-2	-4	-3	6
COC(=O)c1cc(S(=O)(=O)NCc2cc(OC)c(OC)c(OC)c2)cn1C	2	0	-1	7	-4	2
C[C@@H](NC(=O)c1nc[nH]c1C(=O)NCc1ccccc1)c1ccccc1	1	5	-5	7	-9	8
COc1ccc(COc2ccccc2C(=O)NCc2ccccc2)cc1F	14	19	-19	-15	4	28*
CCC(O)c1cnc(OCc2ccccc2)nc1OCc1ccccc1 (stereo unspecified)	0	0	-2	-4	-2	4
C=CCOc1cccc(C(=O)/C=C2/C(=O)Nc3ccccc32)c1	8	23	5	-14	12	21
COc1ccc(C2=NNC(=O)CC2)cc1	1	-5	24*	0	3	-10
COc1cccc(N2C(=NC(=O)CCc3ccccc3)SC3CS(=O)(=O)CC32)c1 (stereo unspecified)	1	1	4	1	-5	0
Cc1cc(NC(=O)COC(=O)CCS(=O)(=O)c2cc(Cl)ccc2Cl)no1	1	1	-2	2	-2	6
O=C(NNC(=S)Nc1cccc(C(F)(F)F)c1)c1cccc(Cl)c1	17	7	-22	-8	4	46*
COc1cc(/C=N/NC(=O)c2nc3ccccn3c2C)cc(OC)c1O	1	-2	19*	-4	2	-4
CC(C)OP(=O)(OC(C)C)C(Nc1cccc(C(=O)O)c1)c1ccccc1 (stereo unspecified)	0	-4	-1	1	5	9
SMILES	CHRM4 agonist	M4 antag	CHRM5 PAM	M4 PAM	CHRM5 agonist	CHRM5 antagonist
O=C(c1ccc(Cl)cc1)N1CCN(c2ccc([N+](=O)[O-])c(NCc3cccnc3)c2)CC1	7	7	-7	26*	-11	-2
CCCCNc1cc(C)nc(NCc2ccccc2)n1	23	33*	-21	-6	7	33*
CCCCN1C(=O)C(C#N)CC2=C1CC(C)(C)CC2=O (stereo unspecified)	0	-3	1	7	0	-4
COc1cc(/C=N/N2C(=O)C3C4c5ccccc5C(c5ccccc54)C3C2=O)ccc1O (stereo unspecified)	-1	-7	33*	17	2	19
CCOc1cc(CNCc2ccccc2)ccc1OCc1ccc(Cl)cc1	34*	28*	-13	-15	12	26
O=S(=O)(Nc1cccc(-c2cn3c(n2)SCC3)c1)c1ccccc1	3	0	2	4	-2	-10
CC1=CC(C)(C)N2C(=O)C(=Nc3ccc(O)cc3)c3cccc1c32	0	26	6	23	38*	5
C=C1C(=O)[C@]23C[C@H]1CCC2[C@@]1(C)C(C[C@@H]3O)[C@](C)(C(=O)OC)CC[C@@H]1OC(C)=O (stereo partly specified)	16	58*	-5	-15	11	17
Cc1cc(C(=O)CSc2nc3ccc(Cl)cc3[nH]2)c(C)n1C	2	2	2	3	0	4
CCOC(=O)C1CCCN(C(=O)c2cccc3ccccc23)C1 (stereo unspecified)	0	14	-2	-6	-1	8
CN(C)c1ccc(NC(=O)CN2CCC(NC(=O)C3CCCCC3)CC2)cc1	1	-1	6	5	-1	-4
COC(=O)c1cc(NC(=O)Cn2c(=O)cnc3ccccc32)cc(C(=O)OC)c1	1	-9	20*	3	-4	-7
O=C(O)C(Cc1c[nH]c2ccccc12)NS(=O)(=O)c1ccc2ccccc2c1 (stereo unspecified)	0	-16	7	20*	-2	-13
O=C(O)c1cnn(-c2ccccc2)c1-c1ccccc1	0	-7	19*	4	2	-19
CCOc1ccc(CCNC(=O)Cn2ccc3ccccc3c2=O)cc1OCC	1	-1	20*	7	0	0
CC(C)[C@H](NC(=O)C1CCN(S(=O)(=O)c2ccccc2)CC1)C(=O)NCc1ccccc1	0	-11	13	15*	-2	-13
Cc1cc(OC(=O)c2ccccc2C)c([N+](=O)[O-])c(=O)[nH]1	16	0	-8	-6	2	4
COC(=O)C(NC(=O)C(CC(C)C)NC(=O)C1CCC(C)CC1)C(C)C (stereo unspecified)	0	4	36*	-1	2	36*
COc1ccc(C(=O)c2sc(Nc3cccc(OC)c3)c(C(=O)Nc3cccc(C)c3C)c2N)cc1	19	21	7	-12	10	3

Assay outcomes from PubChem.
